What was measured:
[1] = target: T1, D(2) dopamine receptor (Homo sapiens, UniProt P14416); experiment: biochemical; format: cell-based, HEK293
[2] = tested on: Rattus norvegicus; experiment: Reduction in spontaneous locomotor activity in Sprague-Dawley rat striatum at 100 umol/kg, sc relative to control; format: functional; design: scale not given: the % may be the effect or the level left
[3] = target: T1, D(2) dopamine receptor; experiment: biochemical; format: cell-based, HEK293; remark: listed apart in the source
[4] = tested on: Rattus norvegicus; experiment: Reduction in amphetamine-induced locomotor activity in Sprague-Dawley rat striatum at 100 umol/kg, sc relative to control; format: functional; design: scale not given: the % may be the effect or the level left
Procedure, shortened: (§1)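 Rats were pretreated with amphetamine (1.5 mg/kg intraperitoneally). Locomotor activity was recorded 15-60 min after test-compound injection, measured at 25 Hz and compared with amphetamine-pretreated controls, with n = 4.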

[5] = tested on: Rattus norvegicus; experiment: Reduction in 3,4-dihydroxyphenylacetic acid level in Sprague-Dawley rat striatum at 100 umol/kg, sc relative to saline treated control; format: functional; design: scale not given: the % may be the effect or the level left
Procedure, shortened: (§2)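 Striatal DOPAC measured post-mortem after a single test-compound dose. Each level is expressed as a percentage of the saline-treated control, with n = 4. Significance was tested by Student's t test (P<0.05).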

[6] = tested on: Rattus norvegicus; experiment: Reduction in 3,4-dihydroxyphenylacetic acid level in Sprague-Dawley rat striatum at 6.59 umol/kg, sc relative to saline treated control; format: functional; design: scale not given: the % may be the effect or the level left
Procedure, shortened: as §2

[7] = tested on: Rattus norvegicus; experiment: Reduction in spontaneous locomotor activity in Sprague-Dawley rat striatum at 6.59 umol/kg, sc relative to control; format: functional; design: scale not given: the % may be the effect or the level left
[8] = tested on: Rattus norvegicus; experiment: Reduction in spontaneous locomotor activity in Sprague-Dawley rat striatum at 117 umol/kg, sc relative to control; format: functional; design: scale not given: the % may be the effect or the level left
[9] = tested on: Rattus norvegicus; experiment: Reduction in 3,4-dihydroxyphenylacetic acid level in Sprague-Dawley rat striatum at 117 umol/kg, sc relative to saline treated control; format: functional; design: scale not given: the % may be the effect or the level left
Procedure, shortened: as §2

[10] = tested on: Rattus norvegicus; experiment: Reduction in spontaneous locomotor activity in Sprague-Dawley rat striatum at 33 umol/kg, sc relative to control; format: functional; design: scale not given: the % may be the effect or the level left
[11] = tested on: Rattus norvegicus; experiment: Reduction in 3,4-dihydroxyphenylacetic acid level in Sprague-Dawley rat striatum at 33 umol/kg, sc relative to saline treated control; format: functional; design: scale not given: the % may be the effect or the level left
Procedure, shortened: as §2

[12] = tested on: Rattus norvegicus; experiment: Reduction in amphetamine-induced locomotor activity in Sprague-Dawley rat striatum at 33 umol/kg, sc relative to control; format: functional; design: scale not given: the % may be the effect or the level left
Procedure, shortened: as §1

[13] = tested on: Rattus norvegicus; experiment: Reduction in 3,4-dihydroxyphenylacetic acid level in Sprague-Dawley rat striatum at 1 umol/kg, sc relative to saline treated control; format: functional; design: scale not given: the % may be the effect or the level left
Procedure, shortened: (§3)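 Striatal DOPAC was measured by post-mortem biochemistry in rat striatum and expressed relative to saline-injected controls (n = 4). Significance was tested by Student's t test at P<0.05.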

[14] = tested on: Rattus norvegicus; experiment: Reduction in spontaneous locomotor activity in Sprague-Dawley rat striatum at 1 umol/kg, sc relative to control; format: functional; design: scale not given: the % may be the effect or the level left
Procedure, shortened: (§4)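 Locomotor activity was recorded in partly habituated rats from 15 to 60 min after injection, sampled at 25 Hz. It was expressed as a percentage of saline control.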

[15] = tested on: Rattus norvegicus; experiment: Reduction in amphetamine-induced locomotor activity in Sprague-Dawley rat striatum at 1 umol/kg, sc relative to control; format: functional; design: scale not given: the % may be the effect or the level left
Procedure, shortened: (§5)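 Rats were pretreated with amphetamine at 1.5 mg/kg intraperitoneally. Locomotor activity was recorded from 15 to 60 min after injection, sampled at 25 Hz, and compared with amphetamine-pretreated controls (n = 4).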

[16] = tested on: Rattus norvegicus; experiment: Reduction in amphetamine-induced locomotor activity in Sprague-Dawley rat striatum at 50 umol/kg, sc relative to control; format: functional; design: scale not given: the % may be the effect or the level left
Procedure, shortened: as §5

[17] = tested on: Rattus norvegicus; experiment: Reduction in spontaneous locomotor activity in Sprague-Dawley rat striatum at 7.68 umol/kg, sc relative to control; format: functional; design: scale not given: the % may be the effect or the level left
Procedure, shortened: as §4

[18] = tested on: Rattus norvegicus; experiment: Reduction in 3,4-dihydroxyphenylacetic acid level in Sprague-Dawley rat striatum at 7.68 umol/kg, sc relative to saline treated control; format: functional; design: scale not given: the % may be the effect or the level left
Procedure, shortened: as §3

[19] = tested on: Rattus norvegicus; experiment: Reduction in amphetamine-induced locomotor activity in Sprague-Dawley rat striatum at 7.68 umol/kg, sc relative to control; format: functional; design: scale not given: the % may be the effect or the level left
Procedure, shortened: as §5

[20] = tested on: Rattus norvegicus; experiment: Reduction in amphetamine-induced locomotor activity in Sprague-Dawley rat striatum at 10.5 umol/kg, sc relative to control; format: functional; design: scale not given: the % may be the effect or the level left
Procedure, shortened: as §5

[21] = tested on: Rattus norvegicus; experiment: Reduction in spontaneous locomotor activity in Sprague-Dawley rat striatum at 10.5 umol/kg, sc relative to control; format: functional; design: scale not given: the % may be the effect or the level left
Procedure, shortened: as §4

[22] = tested on: Rattus norvegicus; experiment: Reduction in 3,4-dihydroxyphenylacetic acid level in Sprague-Dawley rat striatum at 10.5 umol/kg, sc relative to saline treated control; format: functional; design: scale not given: the % may be the effect or the level left
Procedure, shortened: as §3

T1 sequence (P14416 whole entry): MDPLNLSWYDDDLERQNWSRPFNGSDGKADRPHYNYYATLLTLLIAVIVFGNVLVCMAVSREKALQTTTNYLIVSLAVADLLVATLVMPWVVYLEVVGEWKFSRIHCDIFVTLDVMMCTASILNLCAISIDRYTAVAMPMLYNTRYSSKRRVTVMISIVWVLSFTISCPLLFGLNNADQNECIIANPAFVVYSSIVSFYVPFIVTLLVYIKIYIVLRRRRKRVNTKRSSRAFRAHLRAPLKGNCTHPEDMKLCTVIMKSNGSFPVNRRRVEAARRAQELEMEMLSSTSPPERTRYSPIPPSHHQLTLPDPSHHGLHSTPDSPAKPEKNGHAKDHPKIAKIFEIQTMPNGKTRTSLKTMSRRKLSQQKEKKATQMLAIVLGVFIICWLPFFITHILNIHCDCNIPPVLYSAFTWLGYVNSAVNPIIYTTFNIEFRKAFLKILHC

Q: For `CS(=O)(=O)c1cccc(N2CCN(Cc3ccccc3)CC2)c1`, which Ki [1] is on record?
A: 431 nM

Q: What about the Activity [2] of the same compound?
A: 17%

Q: What about the Ki [3] of the same compound?
A: 1920 nM

Q: And the Activity [4]?
A: 15%

Q: And the Activity [5]?
A: 248%

Q: Which Ki [1] does the source give for `CCCN1CCC(c2cccc(S(C)(=O)=O)c2)CC1` [PRIDOPIDINE] here?
A: 7520 nM

Q: And the Activity [2]?
A: 262%

Q: What about the Ki [3] of the same compound?
A: 17500 nM

Q: What about the Activity [5] of the same compound?
A: 265%

Q: With `CN1CCc2cccc3c2[C@H]1Cc1ccc(O)c(O)c1-3` [APOMORPHINE] as the compound, how does the Activity [6] read?
A: 77%

Q: What about the Activity [7] of the same compound?
A: 7118%

Q: How did the Activity [8] turn out when `CCCN1CCC[C@@H](c2cccc(O)c2)C1` [PRECLAMOL] was run?
A: 37%

Q: And the Activity [9]?
A: 175%

Q: Which results are given for `CCCN1CCC(c2cccc(O)c2)CC1`?
A: Ki [1]: 349 nM; Ki [3]: 2570 nM

Q: With `CCCN1CCN(c2cccc(O)c2)CC1` as the compound, how does the Ki [1] read?
A: 69 nM

Q: What about the Activity [10] of the same compound?
A: 31%

Q: And the Ki [3]?
A: 721 nM

Q: And the Activity [11]?
A: 261%

Q: What about the Activity [12] of the same compound?
A: 16%

Q: `O=C(CCCN1CCC(O)(c2ccc(Cl)cc2)CC1)c1ccc(F)cc1` [HALOPERIDOL] was tested. Which Activity [13] did it give?
A: 425%

Q: And the Activity [14]?
A: 7%

Q: And the Activity [15]?
A: 1%

Q: With `CCCN1CCN(c2cccc(S(C)(=O)=O)c2)CC1` as the compound, how does the Ki [1] read?
A: 664 nM

Q: And the Activity [10]?
A: 27%

Q: What about the Ki [3] of the same compound?
A: 1210 nM

Q: What about the Activity [11] of the same compound?
A: 310%

Q: What about the Activity [12] of the same compound?
A: 6%

Q: What does the source list for `CS(=O)(=O)c1cccc(C2CCN(Cc3ccccc3)CC2)c1`?
A: Ki [1]: 392 nM; Activity [10]: 44%; Activity [16]: 6%; Ki [3]: 841 nM; Activity [11]: 310%

Q: What does the source list for `O=C1CCc2ccc(OCCCCN3CCN(c4cccc(Cl)c4Cl)CC3)cc2N1` [ARIPIPRAZOLE]?
A: Activity [17]: 2%; Activity [18]: 150%; Activity [19]: 9%

Q: How did the Ki [1] turn out when `Oc1cccc(C2CCN(Cc3ccccc3)CC2)c1` was run?
A: 35 nM

Q: And the Activity [10]?
A: 85%

Q: What about the Ki [3] of the same compound?
A: 285 nM

Q: What about the Activity [11] of the same compound?
A: 317%

Q: What about the Activity [12] of the same compound?
A: 12%

Q: Which Activity [20] does the source give for `Cc1cc2c(s1)Nc1ccccc1N=C2N1CCN(C)CC1` [OLANZAPINE] here?
A: 6%

Q: What about the Activity [21] of the same compound?
A: 17%

Q: What about the Activity [22] of the same compound?
A: 362%

Q: Which results are given for `O=c1[nH]c2cccc(N3CCN(Cc4cccc(-c5ccccc5)c4)CC3)c2o1` [BIFEPRUNOX]?
A: Activity [17]: 7%; Activity [18]: 152%; Activity [19]: 5%

Q: With `Oc1cccc(N2CCN(Cc3ccccc3)CC2)c1` as the compound, how does the Activity [2] read?
A: 8%

Q: And the Activity [4]?
A: 10%

Q: And the Activity [5]?
A: 108%

Q: For `CCCN1CCC[C@@H](c2cccc(S(C)(=O)=O)c2)C1`, which Ki [1] is on record?
A: 755 nM

Q: What about the Activity [2] of the same compound?
A: 215%

Q: What about the Ki [3] of the same compound?
A: 3880 nM

Q: What about the Activity [4] of the same compound?
A: 37%

Q: And the Activity [5]?
A: 260%

Source: ChEMBL document CHEMBL1157594, “Synthesis and evaluation of a set of 4-phenylpiperidines and 4-phenylpiperazines as D2 receptor ligands and the discovery of the dopaminergic stabilizer 4-[3-(methylsulfonyl)phenyl]-1-propylpiperidine (huntexil, pridopidine, ACR16)” (J Med Chem, 2010)
